In brackets after ≈: the same amount, converted by molar mass. Activity calls are given as the source filed them. No cut-off for these calls is given here.
Tests used:
Candida albicans [1] = experiment: Antifungal activity against Candida albicans ATCC 10231 after 48 hrs by broth dilution method; type: functional; conditions: ATCC 10231, 48 h
Candida albicans [2] = experiment: Antifungal activity against itraconazole and fluconazole susceptible Candida albicans ATCC MYA-2876 after 48 hrs by broth dilution method; type: functional; conditions: Candida albicans, ATCC MYA-2876, 48 h
Candida parapsilosis [3] = experiment: Antifungal activity against Candida parapsilosis ATCC 22019 after 48 hrs by broth dilution method; type: functional; conditions: Lodderomyces parapsilosis, ATCC 22019, 48 h
Candida albicans [4] = experiment: Antifungal activity against Candida albicans ATCC 10231 after 48 hrs in the presence of 10% FBS by broth dilution method; type: functional; conditions: ATCC 10231, 48 h
Aspergillus flavus = experiment: Antifungal activity against Aspergillus flavus ATCC MYA-3631 after 48 hrs by broth dilution method; type: functional; conditions: ATCC MYA-3631, 48 h
Candida albicans [5] = experiment: Inhibition of 14alpha-demethylase in Candida albicans ATCC 10231 assessed as ergosterol levels at 0.975 ug/mL by GC-MS analysis; set-up: scale not given: the % may be the effect or the level left
Method in brief: (§1)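 C. albicans ATCC 10231 was treated with drug or DMSO (no-drug control). Sterols were extracted and analysed by GC-MS; lanosterol, eburicol, ergosterol and 14α-methyl ergosta-8,24(28)-diene-3β,6α-diol were quantified as percent of sterols.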

Aspergillus terreus = experiment: Antifungal activity against Aspergillus terreus ATCC MYA-3633 after 48 hrs by broth dilution method; type: functional; conditions: Aspergillus terreus, ATCC MYA-3633, 48 h
Method in brief: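 Molds tested per CLSI M38-A2. Spores were harvested from sporulating PDA cultures by filtering through glass wool and counted on a hemocytometer. Serial dilutions (0.03–31.3 µg/mL) were made in RPMI 1640 buffered to pH 7.0 with 0.165 M MOPS, final inoculum 5 × 10^5 CFU/mL.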

Pichia kudriavzevii = experiment: Antifungal activity against Candida krusei ATCC 6258 after 48 hrs by broth dilution method; type: functional; conditions: Pichia kudriavzevii, ATCC 6258, 48 h
Method in brief: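 Yeasts tested per CLSI M27-A3 with minor changes. An overnight YPD culture (35 °C, 200 rpm) was adjusted to OD600 0.12 and diluted in MOPS-buffered RPMI 1640 (pH 7.0) to a final 1–2 × 10^3 CFU/mL. Compounds 0.015–31.3 µg/mL, DMSO <1.25%.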

Candida albicans [6] = experiment: Antifungal activity against Candida albicans ATCC 10231 at 7.8 ug/mL incubated for 1 hr by propidium iodide staining-based fluorescence microscopic method; type: functional
Method in brief: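 C. albicans ATCC 10231 grown overnight in YPD broth at 35 °C with shaking at 200 rpm, then transferred to RPMI 1640. Cells were exposed to drug and stained with propidium iodide, which enters only cells with compromised membranes. Uptake was judged by fluorescence microscopy against an untreated control.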

Candida albicans [7] = experiment: Antibiofilm activity against voriconazole resistant Candida albicans ATCC 64124 sessile cells incubated for 24 hrs by XTT reduction assay; type: functional; conditions: ATCC 64124, 24 h
Method in brief: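 Strain B grown overnight in YPD broth at 35 °C, diluted to OD600 0.1 (~10^6 CFU/mL), then grown statically for 24 h at 37 °C to form biofilm. Washed with PBS, then drug in RPMI 1640 at 0.12–62.5 µg/mL for 24 h at 37 °C. Read-out: XTT 0.5 mg/mL with menadione 1 µM, 2 h, A490. SMIC50/SMIC80 are 50%/80% decreases versus drug-free biofilm. Duplicate.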

Nakaseomyces glabratus [8] = experiment: Antifungal activity against Candida glabrata ATCC 2001 after 48 hrs by broth dilution method; type: functional, CBS 138; conditions: Nakaseomyces glabratus, CBS 138, 48 h
Candida albicans [9] = experiment: Antifungal activity against itraconazole and fluconazole resistant Candida albicans ATCC MYA-1237 after 48 hrs by broth dilution method; type: functional; conditions: Candida albicans, ATCC MYA-1237, 48 h
Method in brief: (§2)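 CLSI M27-A3 broth microdilution with minor modifications. Overnight YPD culture grown at 35 °C, 200 rpm, adjusted to OD600 0.12, diluted in RPMI 1640 buffered to pH 7.0 with 0.165 M MOPS to a final 1–2 × 10^3 CFU/mL. Test compounds at 0.015–31.3 µg/mL, 48 h at 35 °C, DMSO <1.25%. […] Triplicate.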

Candida albicans [10] = experiment: Antifungal activity against itraconazole and fluconazole resistant Candida albicans ATCC MYA-1003 after 48 hrs by broth dilution method; type: functional; conditions: Candida albicans, ATCC MYA-1003, 48 h; method in brief: as §2
Candida albicans [11] = experiment: Antifungal activity against itraconazole and fluconazole susceptible Candida albicans ATCC MYA-2310 after 48 hrs by broth dilution method; type: functional; conditions: Candida albicans, ATCC MYA-2310, 48 h
Candida albicans [12] = experiment: Inhibition of 14alpha-demethylase in Candida albicans ATCC 10231 assessed as lanosterol levels at 0.975 ug/mL by GC-MS analysis; set-up: scale not given: the % may be the effect or the level left; method in brief: as §1
Aspergillus nidulans [13] = experiment: Antifungal activity against Aspergillus nidulans ATCC 38163 after 48 hrs in the presence of 10% FBS by broth dilution method; type: functional; conditions: ATCC 38163, 48 h
Candida albicans [14] = experiment: Ratio of MIC80 for voriconazole resistant Candida albicans ATCC 64124 sessile cells to MIC for voriconazole resistant Candida albicans ATCC 64124; type: functional
Candida albicans [15] = experiment: Inhibition of 14alpha-demethylase in Candida albicans ATCC 10231 assessed as eburicol levels at 0.975 ug/mL by GC-MS analysis; set-up: scale not given: the % may be the effect or the level left; method in brief: as §1
Candida albicans [16] = experiment: Inhibition of 14alpha-demethylase in Candida albicans ATCC 10231 assessed as 14alpha-methyl ergosta-8,24(28)-dien-3beta,6alpha-diol levels at 0.975 ug/mL by GC-MS analysis; set-up: scale not given: the % may be the effect or the level left; method in brief: as §1
Candida parapsilosis [17] = experiment: Antifungal activity against Candida parapsilosis ATCC 22019 after 48 hrs in the presence of 10% FBS by broth dilution method; type: functional; conditions: Lodderomyces parapsilosis, ATCC 22019, 48 h
Candida albicans [18] = experiment: Antifungal activity against Candida albicans ATCC 64124 after 48 hrs by broth dilution method; type: functional; conditions: Candida albicans, ATCC 64124, 48 h; method in brief: as §2
[19] = Aqueous solubility of the compound; type: physicochemical; conditions: buffer
[20] = Solubility of the compound in DMSO; type: physicochemical
Candida albicans [21] = experiment: Inhibition of 14alpha-demethylase in Candida albicans ATCC 10231 assessed as total sterol levels at 0.975 ug/mL by GC-MS analysis; set-up: scale not given: the % may be the effect or the level left; method in brief: as §1
Aspergillus nidulans [22] = experiment: Antifungal activity against Aspergillus nidulans ATCC 38163 after 48 hrs by broth dilution method; type: functional; conditions: Aspergillus nidulans, ATCC 38163, 48 h
Method in brief: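 A. nidulans run per CLSI M38-A2. PDA spores were filtered through glass wool and counted by hemocytometer. Test range 0.03–31.3 µg/mL in MOPS-buffered RPMI 1640 (pH 7.0), final 5 × 10^5 CFU/mL.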

Candida albicans [23] = experiment: Antifungal activity against itraconazole and fluconazole resistant Candida albicans ATCC 90819 after 48 hrs by broth dilution method; type: functional; conditions: Candida albicans, ATCC 90819, 48 h; method in brief: as §2
[24] = Cytotoxicity against human BEAS2B cells assessed as cell survival at 7.8 ug/mL after 24 hrs by resazurin-based fluorescence assay; conditions: BEAS-2B cells, read-out: Survival
Method in brief: (§3)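 Cells were grown in DMEM with 10% FBS and 1% Pen/Strep at 37 °C, 5% CO2. HEK-293 was seeded at 10000 cells/well; A549 and BEAS-2B at 3000 cells/well. After 16 h, cells were exposed for 24 h to final 0.13–31 µg/mL in 0.1–0.4% DMSO, then given resazurin for 6–10 h. Read at ex 560/em 590. […] Run in duplicate.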

Nakaseomyces glabratus [25] = experiment: Fungicidal activity against Candida glabrata ATCC 2001 at 4 times MIC incubated for 24 hrs by time kill assay; type: functional; conditions: CBS 138
Method in brief: (§4)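 Overnight YPD cultures were diluted in RPMI 1640 to OD600 0.12–0.13; initial inoculum 1–4 × 10^5 CFU/mL. […] Shaken at 200 rpm, 35 °C, for 24 h, sampling at 0, 3, 6, 9, 12 and 24 h. Serial dilutions were plated on PDA and CFU counted; detection limit 100 CFU/mL; duplicate.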

[26] = Cytotoxicity against human A549 cells assessed as cell survival at 7.8 ug/mL after 24 hrs by resazurin-based fluorescence assay; conditions: read-out: Survival; method in brief: as §3
[27] = Cytotoxicity against HEK293 cells assessed as cell survival at 7.8 ug/mL after 24 hrs by resazurin-based fluorescence assay; conditions: human, read-out: Survival; method in brief: as §3
Candida parapsilosis [28] = experiment: Fungistatic activity against Candida parapsilosis ATCC 22019 up to 8 times MIC incubated for 24 hrs by time kill assay; type: functional; method in brief: as §4

`CCCCCCCCCCCCN1CCN(CC(O)(Cn2cncn2)c2ccc(Cl)cc2Cl)CC1` (stereo not drawn) gave an MIC (Candida albicans [1]) of 3.7 µM (≈ 1.94 µg/mL), an MIC (Candida albicans [2]) of 7.4 µM (≈ 3.88 µg/mL) and an MIC (Candida parapsilosis [3]) of 0.46 µM (≈ 0.241 µg/mL). For the same compound, the MIC (Candida albicans [4]) was 1.95 µg/mL, the MIC (Aspergillus flavus) was 7.4 µM (≈ 3.88 µg/mL) and the Activity (Candida albicans [5]) was 50.6%. For the same compound, the MIC (Aspergillus terreus) was 3.7 µM (≈ 1.94 µg/mL), the MIC (Pichia kudriavzevii) was 3.7 µM (≈ 1.94 µg/mL) and the Activity (Candida albicans [6]) was “inactive”. For the same compound, the MIC50 (Candida albicans [7]) was 15.6 µg/mL (≈ 29.7 µM), the MIC80 (Candida albicans [7]) was 31.3 µg/mL (≈ 59.7 µM) and the MIC (Nakaseomyces glabratus [8]) was 1.9 µM (≈ 0.997 µg/mL). The MIC (Candida albicans [9]) was 7.4 µM (≈ 3.88 µg/mL), the MIC (Candida albicans [10]) was 3.7 µM (≈ 1.94 µg/mL) and the MIC (Candida albicans [11]) was 7.4 µM (≈ 3.88 µg/mL). The Activity (Candida albicans [12]) was 29.5%, the MIC (Aspergillus nidulans [13]) was 3.9 µg/mL and the Ratio (Candida albicans [14]) was 2 - 4. The Activity (Candida albicans [15]) was 1.15%, the Activity (Candida albicans [16]) was 11.1% and the MIC (Candida parapsilosis [17]) was 0.24 µg/mL. The MIC (Candida albicans [18]) was 14.9 µM (≈ 7.82 µg/mL), the solubility [19] was “Soluble” and the solubility [20] was “Soluble”. For the same compound, the Activity (Candida albicans [21]) was 3.56 to 4.08%, the MIC (Aspergillus nidulans [22]) was 3.7 µM (≈ 1.94 µg/mL) and the MIC (Candida albicans [23]) was 7.4 µM (≈ 3.88 µg/mL).

In the case of `CCCCCCCCCCCCN1CCN(CC(O)(Cn2cncn2)c2ccc(F)cc2F)CC1` (stereo not drawn), the MIC (Candida albicans [1]) was 3.9 µM (≈ 1.92 µg/mL), the MIC (Candida albicans [2]) was 7.9 µM (≈ 3.88 µg/mL) and the MIC (Candida parapsilosis [3]) was 0.03 µM (≈ 0.0148 µg/mL). For the same compound, the MIC (Candida albicans [4]) was 1.95 µg/mL, the MIC (Aspergillus flavus) was 3.9 µM (≈ 1.92 µg/mL) and the viability at 24 h, 7.8 ug/mL [24] was < 40%. The MIC (Aspergillus terreus) was 7.9 µM (≈ 3.88 µg/mL), the MIC (Pichia kudriavzevii) was 0.98 µM (≈ 0.482 µg/mL) and the MIC50 (Candida albicans [7]) was 7.8 µg/mL (≈ 15.9 µM). The MIC80 (Candida albicans [7]) was 15.6 µg/mL (≈ 31.7 µM), the MIC (Nakaseomyces glabratus [8]) was 2 µM (≈ 0.983 µg/mL) and the MIC (Candida albicans [9]) was 15.9 µM (≈ 7.82 µg/mL). For the same compound, the MIC (Candida albicans [10]) was 31.7 µM (≈ 15.6 µg/mL), the MIC (Candida albicans [11]) was 15.9 µM (≈ 7.82 µg/mL) and the Activity (Nakaseomyces glabratus [25]) was “Active”. The MIC (Aspergillus nidulans [13]) was 3.9 µg/mL, the Ratio (Candida albicans [14]) was 1 - 2 and the viability at 24 h, 7.8 ug/mL [26] was < 40%. For the same compound, the viability at 24 h, 7.8 ug/mL [27] was < 40%, the MIC (Candida parapsilosis [17]) was 0.06 µg/mL and the MIC (Candida albicans [18]) was 15.9 µM (≈ 7.82 µg/mL). The solubility [19] was “Soluble”, the Activity (Candida parapsilosis [28]) was “Active” and the solubility [20] was “Soluble”. For the same compound, the MIC (Aspergillus nidulans [22]) was 7.9 µM (≈ 3.88 µg/mL) and the MIC (Candida albicans [23]) was 7.9 µM (≈ 3.88 µg/mL).

From ChEMBL document CHEMBL4024783, “Alkylated Piperazines and Piperazine-Azole Hybrids as Antifungal Agents” (J Med Chem, 2018)
